Experimental data: ChEMBL document CHEMBL4118199 (J Med Chem, 2018)

Key:
[1] = Stability in pH 7.4 PBS buffer at 1 mM after 1 hr by HPLC analysis; format: physicochemical; conditions: read-out: Stability
In short: (§1)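 Compound in DMSO added to 1x PBS adjusted with HCl/NaOH to pH 6.5, 7.4 or 8.0, giving about 1 mM final. Sulfonyl fluoride hydrolysis followed by analytical HPLC over 12 h. Peak measured right after buffer addition set as 0 h reference. Reported as residual % of intact R-SO2F.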

[2] = Stability in pH 8 PBS buffer at 1 mM after 2 hrs by HPLC analysis; format: physicochemical; conditions: read-out: Stability; in short: as §1
[3] = Stability in pH 6.5 PBS buffer at 1 mM after 12 hrs by HPLC analysis; format: physicochemical; conditions: read-out: Stability; in short: as §1
Homo sapiens [4] = species on record: Homo sapiens; test: Selectivity ratio of IC50 for human 20S constitutive proteasome beta-5 to IC50 for human 20S constitutive proteasome beta-2
[5] = Stability in pH 7.4 PBS buffer at 1 mM after 6 hrs by HPLC analysis; format: physicochemical; conditions: read-out: Stability; in short: as §1
Homo sapiens [6] = species on record: Homo sapiens; test: Selectivity ratio of IC50 for human 20S immunoproteasome beta-5 to IC50 for human 20S immunoproteasome beta-2
[7] = target: T1, Proteasome subunit beta type-8 (Homo sapiens, UniProt P28062); test: Inhibition of human 20S immunoproteasome beta-5 using Suc-LLVY-AMC as substrate after 60 mins by fluorescence assay
T1 sequence (P28062 whole entry): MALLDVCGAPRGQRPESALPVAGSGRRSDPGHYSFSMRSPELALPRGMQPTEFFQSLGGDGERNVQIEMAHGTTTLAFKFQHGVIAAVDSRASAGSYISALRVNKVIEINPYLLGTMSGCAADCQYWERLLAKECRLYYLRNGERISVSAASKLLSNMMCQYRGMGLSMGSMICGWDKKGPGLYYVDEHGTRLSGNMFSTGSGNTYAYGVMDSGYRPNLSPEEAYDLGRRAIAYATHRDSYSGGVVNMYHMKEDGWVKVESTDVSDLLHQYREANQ
In short: (§2)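 Purified 20S proteasome (final 2.5 nM) in kit assay buffer. Inhibitors preincubated 60 min at ambient temperature with shaking, final concentrations 0.1 nM–400 µM. Fluorogenic substrate at final 100 µM. Fluorescence (ex 360 nm, em 460 nm) read kinetically for 2 h at 25 °C. Duplicates, three repetitions. IC50 obtained from a Hill-equation fit of % residual activity against log concentration.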

[8] = target: T2, Proteasome subunit beta type-10 (Homo sapiens, UniProt P40306); test: Inhibition of human 20S immunoproteasome beta-2 using Bz-VGR-AMC as substrate after 60 mins by fluorescence assay; in short: as §2
T2 sequence (P40306 whole entry): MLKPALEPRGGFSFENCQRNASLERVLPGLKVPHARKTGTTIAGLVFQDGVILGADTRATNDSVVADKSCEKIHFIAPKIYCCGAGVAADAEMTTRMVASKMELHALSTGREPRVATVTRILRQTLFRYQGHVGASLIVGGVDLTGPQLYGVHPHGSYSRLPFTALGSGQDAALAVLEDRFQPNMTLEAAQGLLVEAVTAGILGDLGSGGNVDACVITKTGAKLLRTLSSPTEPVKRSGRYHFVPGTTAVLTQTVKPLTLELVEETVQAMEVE

[9] = target: T3, Proteasome Macropain subunit MB1 (Homo sapiens, UniProt P28074); test: Inhibition of human 20S constitutive proteasome beta-5 using Suc-LLVY-AMC as substrate after 60 mins by fluorescence assay
T3 sequence (P28074 whole entry): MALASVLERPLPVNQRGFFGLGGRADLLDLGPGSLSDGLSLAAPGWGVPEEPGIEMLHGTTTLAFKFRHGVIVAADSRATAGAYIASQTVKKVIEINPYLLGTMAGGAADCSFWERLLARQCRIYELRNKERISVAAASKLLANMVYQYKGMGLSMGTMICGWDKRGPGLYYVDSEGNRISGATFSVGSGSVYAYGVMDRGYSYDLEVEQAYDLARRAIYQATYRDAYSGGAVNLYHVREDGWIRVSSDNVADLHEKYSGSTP
In short: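 Inhibitors preincubated 60 min at ambient temperature with shaking, final concentrations 0.1 nM–400 µM. Fluorogenic substrate at final 100 µM. Duplicates, three repetitions. IC50 obtained from a Hill-equation fit of % residual activity against log concentration.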

Structure (SMILES) | remaining at 1 h, 1000 µM [1] [%] | remaining at 2 h, 1000 µM [2] [%] | remaining at 12 h, 1000 µM [3] [%] | Ratio IC50 (Homo sapiens [4]) | remaining at 6 h, 1000 µM [5] [%] | Ratio IC50 (Homo sapiens [6]) | IC50 [7] [µM] | IC50 [8] [µM] | IC50 [9] [µM]
CC(C)C[C@H](NC(=O)OCc1ccccc1)C(=O)N[C@@H](CC(C)C)C(=O)N[C@@H](CC(C)C)C(=O)N[C@@H](CCCNC(=N)N)CS(=O)(=O)F | 90 | 50 | 75 | 50 | ≥ 50 | 13 | 14 | 1.11 | 10
CC(C)C[C@H](NC(=O)[C@H](Cc1ccccc1)N=[N+]=[N-])C(=O)N[C@@H](CC(C)C)C(=O)N[C@@H](Cc1ccc(N)cc1)CS(=O)(=O)F | 90 | 50 | 75 | – | ≥ 50 | – | – | – | –
CC(C)C[C@H](NC(=O)[C@H](Cc1ccccc1)N=[N+]=[N-])C(=O)N[C@@H](CC(C)C)C(=O)N[C@@H](CCCNC(=N)N)CS(=O)(=O)F | 90 | 50 | 75 | 110 | ≥ 50 | – | – | – | 39
CC(=O)N[C@@H](Cc1ccccc1)C(=O)N[C@@H](CC(C)C)C(=O)N[C@@H](CC(C)C)C(=O)N[C@@H](CCCCN)CS(=O)(=O)F | 90 | 50 | 75 | 300 | ≥ 50 | – | – | – | > 100
CC(=O)N[C@@H](Cc1ccccc1)C(=O)N[C@@H](CC(C)C)C(=O)N[C@@H](CC(C)C)C(=O)N[C@@H](Cc1ccc(CN)cc1)CS(=O)(=O)F | 90 | 50 | 75 | 150 | ≥ 50 | 44 | 17.2 | 0.395 | 18
CC(C)C[C@H](NC(=O)[C@H](CC(C)C)NC(=O)[C@@H](N)Cc1ccccc1)C(=O)N[C@@H](Cc1ccc(CN)cc1)CS(=O)(=O)F | 90 | 50 | 75 | 900 | ≥ 50 | 380 | 137 | 0.36 | 125
CC(C)C[C@H](NC(=O)[C@H](CC(C)C)NC(=O)[C@@H](N)Cc1ccccc1)C(=O)N[C@@H](CCCCN)CS(=O)(=O)F | 90 | 50 | 75 | > 1000 | ≥ 50 | > 1000 | > 100 | 0.3 | > 100
CC(=O)N[C@@H](Cc1ccccc1)C(=O)N[C@@H](CC(C)C)C(=O)N[C@@H](CC(C)C)C(=O)N[C@@H](Cc1ccc(N)cc1)CS(=O)(=O)F | 90 | 50 | 75 | 0.1 | ≥ 50 | – | – | – | 0.21
